Data reported in ChEMBL document CHEMBL4715713, “Novel anticancer oridonin derivatives possessing a diazen-1-ium-1,2-diolate nitric oxide donor moiety: Design, synthesis, biological evaluation and nitric oxide release studies” (Bioorg Med Chem Lett, 2016).
Where a name gives a salt, the structure may show the parent alone.

Assays:
Bel-7402 [1] = assay: Antiproliferative activity against human Bel-7402 cells assessed as reduction in cell viability incubated for 72 hrs by MTT assay; assay type: functional, cell-based; settings: Bel-7402, 72 h
Procedure, shortened: (§1)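 Cells were exposed to a range of test concentrations for 72 h and viability was read by MTT. IC50 values were taken from the concentration-response data, and means ± SD are from n = 3.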

Bel-7402 [2] = assay: Antiproliferative activity against human Bel-7402 cells assessed as reduction in cell viability incubated for 72 hrs in presence of O2-Chloromethyl-1-( morpholin -1-yl)diazen-1-ium-1,2-diolate by MTT assay; assay type: functional, cell-based; settings: Bel-7402, 72 h
[3] = Prodrug release in human Bel-7402 cells assessed as NO release by measuring increase in nitrite/nitrate production at 50 uM measured upto 24 hrs by Griess reagent based assay; assay type: ADME, cell-based; settings: bel-7402, 24 h
Procedure, shortened: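 Bel-7402 cells were seeded at 15,000/mL and treated in triplicate with each compound at 50 µM for varying times. Nitrate/nitrite in the cell lysates was determined by the Griess assay. Values are the mean of three independent experiments.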

Bel-7402 [4] = assay: Antiproliferative activity against human Bel-7402 cells assessed as reduction in cell viability at 1 uM incubated for 72 hrs by MTT assay relative to control; assay type: functional
Bel-7402 [5] = assay: Antiproliferative activity against human Bel-7402 cells assessed as reduction in cell viability at 10 uM incubated for 72 hrs by MTT assay relative to control; assay type: functional
Bel-7402 [6] = assay: Induction of cell cycle arrest in human Bel-7402 cells assessed as accumulation in S phase at 0.625 uM incubated for 36 hrs by PI staining based flow cytometry analysis (reference value: 19.68 %); assay type: functional
HepG2 = assay: Antiproliferative activity against human HepG2 cells assessed as reduction in cell viability incubated for 72 hrs by MTT assay; assay type: functional, cell-based; settings: HepG2, 72 h; procedure, shortened: as §1
Bel-7402 [7] = assay: Induction of cell cycle arrest in human Bel-7402 cells assessed as accumulation in G1 phase at 0.625 uM incubated for 36 hrs by PI staining based flow cytometry analysis (reference value: 74.01 %); assay type: functional
Bel-7402 [8] = assay: Induction of apoptosis in human Bel-7402 cells assessed as apoptotic cells at 2.5 uM incubated for 36 hrs by Annexin V-FITC and PI staining based flow cytometry analysis (reference value: 6.20%); assay type: functional
Bel-7402 [9] = assay: Induction of cell cycle arrest in human Bel-7402 cells assessed as accumulation in G2 phase at 1.25 uM incubated for 36 hrs by PI staining based flow cytometry analysis (reference value: 6.31 %); assay type: functional
Bel-7402 [10] = assay: Induction of cell cycle arrest in human Bel-7402 cells assessed as increase in accumulation in S phase incubated for 36 hrs by PI staining based flow cytometry analysis; assay type: functional; settings: dose 0.625-2.5 µM
Bel-7402 [11] = assay: Induction of cell cycle arrest in human Bel-7402 cells assessed as accumulation in G2 phase at 0.625 uM incubated for 36 hrs by PI staining based flow cytometry analysis (reference value: 6.31 %); assay type: functional
A549 = assay: Antiproliferative activity against human A549 cells assessed as reduction in cell viability incubated for 72 hrs by MTT assay; assay type: functional, cell-based; settings: A549, 72 h; procedure, shortened: as §1
Bel-7402 [12] = assay: Induction of cell cycle arrest in human Bel-7402 cells assessed as accumulation in G2 phase at 2.5 uM incubated for 36 hrs by PI staining based flow cytometry analysis (reference value: 6.31 %); assay type: functional
Bel-7402 [13] = assay: Induction of cell cycle arrest in human Bel-7402 cells assessed as accumulation in G1 phase at 2.5 uM incubated for 36 hrs by PI staining based flow cytometry analysis (reference value: 74.01 %); assay type: functional
K562 = assay: Antiproliferative activity against human K562 cells assessed as reduction in cell viability incubated for 72 hrs by MTT assay; assay type: functional, cell-based; settings: K562, 72 h; procedure, shortened: as §1
Bel-7402 [14] = assay: Induction of cell cycle arrest in human Bel-7402 cells assessed as accumulation in S phase at 1.25 uM incubated for 36 hrs by PI staining based flow cytometry analysis (reference value: 19.68 %); assay type: functional
HeLa = assay: Antiproliferative activity against human HeLa cells assessed as reduction in cell viability incubated for 72 hrs by MTT assay; assay type: functional, cell-based; procedure, shortened: as §1
Bel-7402 [15] = assay: Induction of cell cycle arrest in human Bel-7402 cells assessed as accumulation in S phase at 2.5 uM incubated for 36 hrs by PI staining based flow cytometry analysis (reference value: 19.68 %); assay type: functional
Bel-7402 [16] = assay: Induction of cell cycle arrest in human Bel-7402 cells assessed as accumulation in G1 phase at 1.25 uM incubated for 36 hrs by PI staining based flow cytometry analysis (reference value: 74.01 %); assay type: functional

SMILES | IC50 (Bel-7402 [1]) | Drug metabolism [3] | inhibition at 1 µM (Bel-7402 [4]) | inhibition at 10 µM (Bel-7402 [5]) | also measured
[O-]/[N+](=N\OCCl)N1CCOCC1 | 24.6 µM | – | – | – | –
C=C1C(=O)[C@]23[C@H](OC(=O)CCC(=O)O)[C@H]1CC[C@H]2[C@@]12CO[C@@]3(O)[C@@H](O)[C@@H]1C(C)(C)CCC2=O | 9.07 µM | – | – | – | IC50 (Bel-7402 [2]): 5.28 µM
COc1cccc2c1C(=O)c1c(O)c3c(c(O)c1C2=O)C[C@@](O)(C(=O)CO)C[C@@H]3O[C@H]1C[C@H](N)[C@H](O)[C@H](C)O1 [DOXORUBICIN HYDROCHLORIDE] | 0.83 µM | – | – | – | –
C=C1C(=O)[C@]23[C@H](OC(=O)CCC(=O)OCO/N=[N+](\[O-])N4CCCC4)[C@H]1CC[C@H]2[C@@]12CO[C@@]3(O)[C@@H](O)[C@@H]1C(C)(C)CC[C@@H]2O | 13.3 µM | Metabolite_Detected | 15.9% | 93.2% | –
C=C1C(=O)[C@]23[C@H](OC(=O)CCCC(=O)OCO/N=[N+](\[O-])N4CCOCC4)[C@H]1CC[C@H]2[C@@]12CO[C@@]3(O)[C@@H](O)[C@@H]1C(C)(C)CCC2=O | 1.84 µM | Metabolite_Detected | 87.8% | 93.9% | Activity (Bel-7402 [6]): 26.42%; IC50 (HepG2): 2570 nM; Activity (Bel-7402 [7]): 68.47%; Activity (Bel-7402 [8]): 51.91%; Activity (Bel-7402 [9]): 3.66%; Activity (Bel-7402 [10]): Dose-dependent effect; Activity (Bel-7402 [11]): 5.1%; IC50 (A549): 1130 nM; Activity (Bel-7402 [12]): 4.8%; Activity (Bel-7402 [13]): 58.98%; IC50 (K562): 8.48 µM; Activity (Bel-7402 [14]): 29.99%; IC50 (HeLa): 2460 nM; Activity (Bel-7402 [15]): 36.22%; Activity (Bel-7402 [16]): 66.35%
C=C1C(=O)[C@]23[C@H](OC(=O)CCC(=O)OCO/N=[N+](\[O-])N4CCOCC4)[C@H]1CC[C@H]2[C@@]12CO[C@@]3(O)[C@@H](O)[C@@H]1C(C)(C)CC[C@@H]2OC(C)=O | 3.03 µM | – | 85.8% | 94.5% | –
C=C1C(=O)[C@]23[C@H](OC(=O)CCCC(=O)OCO/N=[N+](\[O-])N4CCCC4)[C@H]1CC[C@H]2[C@@]12CO[C@@]3(O)[C@@H](O)[C@@H]1C(C)(C)CCC2=O | 17 µM | Metabolite_Detected | 13.5% | 93.9% | –
C=C1C(=O)[C@]23[C@H](OC(=O)CCC(=O)OCO/N=[N+](\[O-])N4CCOCC4)[C@H]1CC[C@H]2[C@@]12CO[C@@]3(O)[C@@H](O)[C@@H]1C(C)(C)CCC2=O | 3.26 µM | – | 71.3% | 93.1% | –
C=C1C(=O)[C@]23[C@H](OC(=O)CCC(=O)OCO/N=[N+](\[O-])N4CCOCC4)[C@H]1CC[C@H]2[C@@]12CO[C@@]3(O)[C@@H](O)[C@@H]1C(C)(C)CC[C@@H]2O | 2.75 µM | Metabolite_Detected | 88.5% | 93.3% | –
C=C1C(=O)[C@]23[C@H](O)[C@H]1CC[C@H]2[C@@]12CO[C@]3(O)[C@@H](O)[C@@H]1C(C)(C)CC[C@@H]2O [ORIDONIN] | 7.12 µM | – | 29.9% | 93.6% | –
C=C1C(=O)[C@]23[C@H](OC(=O)CCCC(=O)OCO/N=[N+](\[O-])N4CCCC4)[C@H]1CC[C@H]2[C@@]12CO[C@@]3(O)[C@@H](O)[C@@H]1C(C)(C)CC[C@@H]2O | 10.9 µM | – | 26.1% | 93.4% | –
C=C1C(=O)[C@]23[C@H](OC(=O)CCCC(=O)OCO/N=[N+](\[O-])N4CCOCC4)[C@H]1CC[C@H]2[C@@]12CO[C@@]3(O)[C@@H](O)[C@@H]1C(C)(C)CC[C@@H]2O | 2.53 µM | – | 83.8% | 92.7% | –
C=C1C(=O)[C@]23[C@H](OC(=O)CCC(=O)OCO/N=[N+](\[O-])N4CCCC4)[C@H]1CC[C@H]2[C@@]12CO[C@@]3(O)[C@@H](O)[C@@H]1C(C)(C)CCC2=O | 14.6 µM | – | 24.2% | 93.6% | –
